Measurements taken from ChEMBL document CHEMBL2169806, “Design, synthesis, and pharmacological evaluation of N-acylhydrazones and novel conformationally constrained compounds as selective and potent orally active phosphodiesterase-4 inhibitors” (J Med Chem, 2012).
Blank lines part the entries; values can stand above or below the molecule they belong to.

Legend:
Bos taurus [1] = species: Bos taurus; assay: Inhibition of bovine PDE4 using [3H]cAMP as substrate at 10 uM
In short: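 Enzyme was PDE4 isolated from the media layer of bovine aorta, run in the two-step activity assay at 1 μM cAMP.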

Mus musculus [2] = assay: Antiinflammatory activity in A/J mouse assessed as inhibition of neutrophil accumulation in bronchoalveolar space at 3 mg/kg, po administered 1 hr prior to LPS-challenge measured after 18 hrs relative to vehicle-treated control; assay type: functional; conditions: Lung
Mus musculus [3] = assay: Antiinflammatory activity in A/J mouse assessed as inhibition of LPS-induced airway elastance provoked by methacholine at 3 mg/kg, po administered 1 hr prior to LPS-challenge measured after 18 hrs relative to vehicle-treated control; assay type: functional
Mus musculus [4] = assay: Antiinflammatory activity in A/J mouse assessed as inhibition of LPS-induced airway resistance provoked by methacholine at 3 mg/kg, po administered 1 hr prior to LPS-challenge measured after 18 hrs relative to vehicle-treated control; assay type: functional
[5] = Inhibition of bovine PDE4 using [3H]cAMP as substrate; design: species or system Bos taurus
Mus musculus [6] = assay: Antiinflammatory activity in A/J mouse assessed as inhibition of LPS-induced airway elastance provoked by methacholine at 100 umol/kg, po administered 1 hr prior to LPS-challenge measured after 18 hrs relative to vehicle-treated control; assay type: functional
PBMC [7] = assay: Antiinflammatory activity in human PBMC assessed as inhibition of LPS-induced TNFalpha production after 24 hrs by ELISA; assay type: functional, cell-based
Bos taurus [8] = species: Bos taurus; assay: Inhibition of bovine PDE5 using […] as substrate at 10 uM
Mus musculus [9] = assay: Antiinflammatory activity in A/J mouse assessed as inhibition of LPS-induced airway resistance provoked by methacholine at 100 umol/kg, po administered 1 hr prior to LPS-challenge measured after 18 hrs relative to vehicle-treated control; assay type: functional
PBMC [10] = assay: Antiinflammatory activity in human PBMC assessed as inhibition of LPS-induced TNFalpha production at 10 uM after 24 hrs by ELISA relative to control; assay type: functional
[11] = molecular target: T1, cGMP-dependent 3',5'-cyclic phosphodiesterase (Homo sapiens, UniProt O00408); assay: Inhibition of human PDE2 using [3H]cAMP as substrate
T1 sequence (O00408 whole entry): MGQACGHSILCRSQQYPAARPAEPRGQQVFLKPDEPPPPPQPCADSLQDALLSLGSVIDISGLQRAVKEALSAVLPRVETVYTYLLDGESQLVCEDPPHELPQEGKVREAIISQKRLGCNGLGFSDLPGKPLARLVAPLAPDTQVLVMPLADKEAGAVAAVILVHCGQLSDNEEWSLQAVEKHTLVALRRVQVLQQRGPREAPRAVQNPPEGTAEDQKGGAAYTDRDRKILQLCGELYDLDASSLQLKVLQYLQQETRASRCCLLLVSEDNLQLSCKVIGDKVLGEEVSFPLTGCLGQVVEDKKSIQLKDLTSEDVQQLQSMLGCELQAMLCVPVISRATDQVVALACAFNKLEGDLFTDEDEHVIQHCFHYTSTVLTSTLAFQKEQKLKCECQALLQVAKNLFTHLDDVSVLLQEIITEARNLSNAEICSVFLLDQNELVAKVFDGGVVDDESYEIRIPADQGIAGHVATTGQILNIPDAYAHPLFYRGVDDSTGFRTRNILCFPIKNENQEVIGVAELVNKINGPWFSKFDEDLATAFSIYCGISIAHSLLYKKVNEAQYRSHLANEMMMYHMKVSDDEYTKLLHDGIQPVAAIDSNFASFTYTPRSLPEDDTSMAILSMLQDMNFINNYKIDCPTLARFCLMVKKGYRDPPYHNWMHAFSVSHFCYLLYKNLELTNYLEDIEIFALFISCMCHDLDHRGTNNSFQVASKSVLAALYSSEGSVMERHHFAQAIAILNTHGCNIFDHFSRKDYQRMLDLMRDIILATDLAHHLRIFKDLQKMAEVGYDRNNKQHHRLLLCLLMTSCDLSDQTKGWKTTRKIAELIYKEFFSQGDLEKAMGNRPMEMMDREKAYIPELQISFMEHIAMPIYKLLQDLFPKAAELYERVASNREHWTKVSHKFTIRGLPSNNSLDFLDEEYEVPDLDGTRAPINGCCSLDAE

Mus musculus [12] = assay: Antiinflammatory activity in A/J mouse lung assessed as inhibition of LPS-induced TNFalpha production at 100 umol/kg, po administered 1 hr prior to LPS-challenge measured after 18 hrs relative to vehicle-treated control; assay type: functional
Mus musculus [13] = assay: Antiinflammatory activity in A/J mouse assessed as inhibition of neutrophil accumulation in bronchoalveolar space at 100 umol/kg, po administered 1 hr prior to LPS-challenge measured after 18 hrs relative to vehicle-treated control; assay type: functional; conditions: Lung
Mus musculus [14] = assay: Antiinflammatory activity in A/J mouse lung assessed as inhibition of LPS-induced IL6 production at 100 umol/kg, po administered 1 hr prior to LPS-challenge measured after 18 hrs relative to vehicle-treated control; assay type: functional
Bos taurus [15] = species: Bos taurus; assay: Inhibition of bovine PDE1 using [3H]cAMP as substrate at 10 uM
[16] = Inhibition of bovine PDE3 using [3H]cAMP as substrate; design: species or system Bos taurus
[17] = Inhibition of PDE6 at 10 uM
Mus musculus [18] = assay: Antiinflammatory activity in A/J mouse assessed as inhibition of leukocyte accumulation in bronchoalveolar space at 100 umol/kg, po administered 1 hr prior to LPS-challenge measured after 18 hrs relative to vehicle-treated control; assay type: functional; conditions: Lung
[19] = molecular target: 3',5'-cyclic-AMP phosphodiesterase 4D (Homo sapiens, UniProt Q08499); assay: Inhibition of human recombinant PDE4D
Chain of 3',5'-cyclic-AMP phosphodiesterase 4D (Q08499 whole entry): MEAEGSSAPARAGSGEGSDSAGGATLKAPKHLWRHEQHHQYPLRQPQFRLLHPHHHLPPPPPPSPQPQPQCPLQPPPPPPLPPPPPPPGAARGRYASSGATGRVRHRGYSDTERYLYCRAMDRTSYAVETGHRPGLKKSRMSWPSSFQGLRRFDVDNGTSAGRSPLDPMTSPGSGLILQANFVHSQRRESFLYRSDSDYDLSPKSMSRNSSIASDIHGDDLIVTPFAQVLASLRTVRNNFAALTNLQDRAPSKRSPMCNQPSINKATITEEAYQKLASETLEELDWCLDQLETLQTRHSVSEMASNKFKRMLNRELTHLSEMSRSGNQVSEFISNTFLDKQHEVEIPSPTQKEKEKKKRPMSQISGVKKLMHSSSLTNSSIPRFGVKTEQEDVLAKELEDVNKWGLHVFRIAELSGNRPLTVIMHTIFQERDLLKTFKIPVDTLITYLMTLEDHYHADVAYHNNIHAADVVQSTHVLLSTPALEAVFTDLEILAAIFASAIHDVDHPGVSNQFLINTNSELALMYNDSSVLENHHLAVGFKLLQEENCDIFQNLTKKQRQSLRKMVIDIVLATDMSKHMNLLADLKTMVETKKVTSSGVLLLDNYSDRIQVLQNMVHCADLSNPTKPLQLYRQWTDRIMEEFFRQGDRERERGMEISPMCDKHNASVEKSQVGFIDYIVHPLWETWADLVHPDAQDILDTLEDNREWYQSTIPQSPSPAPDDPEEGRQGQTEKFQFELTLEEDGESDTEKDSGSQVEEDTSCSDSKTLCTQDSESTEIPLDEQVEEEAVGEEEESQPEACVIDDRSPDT

[20] = molecular target: T1, cGMP-dependent 3',5'-cyclic phosphodiesterase; assay: Inhibition of human PDE2 using [3H]cAMP as substrate at 10 uM
[21] = Inhibition of PDE6

Compound: COc1ccc(C(=O)N/N=C/c2ccc(Cl)cc2)cc1OC
inhibition (Bos taurus [1]): 6.4%

Compound: COc1ccc([C@]2(C#N)CC[C@@H](C(=O)O)CC2)cc1OC1CCCC1 [CILOMILAST]
inhibition in vivo at 3 mg/kg (Mus musculus [2]): 43%
inhibition in vivo at 3 mg/kg (Mus musculus [3]): 93%
inhibition in vivo at 3 mg/kg (Mus musculus [4]): 93%

Compound: COc1ccc(/C=N/N(C)C(=O)c2ccc(OC)c(OC)c2)cc1
inhibition (Bos taurus [1]): 45.8%

Compound: COc1ccc(/C=N/N(C)C(=O)c2c(C)nc3ccccn23)cc1OC
inhibition (Bos taurus [1]): 45.9%

Compound: COc1ccc(/C=N/N(C)C(=O)c2ccccc2OC)cc1OC
inhibition in vivo at 100 µmol/kg (Mus musculus [6]): 59%
EC50 (PBMC [7]): 1590 nM
inhibition (Bos taurus [8]): 13.9%
inhibition in vivo at 100 µmol/kg (Mus musculus [9]): 61%
inhibition at 10 µM (PBMC [10]): 80%
IC50 [11]: 16800 nM
inhibition in vivo at 100 µmol/kg (Mus musculus [12]): 100%
IC50 [5]: 210 nM
inhibition in vivo at 100 µmol/kg (Mus musculus [13]): 53%
inhibition in vivo at 100 µmol/kg (Mus musculus [14]): 99%
inhibition (Bos taurus [15]): 11%
inhibition (Bos taurus [1]): 97.8%
IC50 [16]: 6200 nM
inhibition [17]: 11%
inhibition in vivo at 100 µmol/kg (Mus musculus [18]): 52%

Compound: COc1ccc(C(=O)N(C)/N=C/c2ccc(Cl)cc2)cc1OC
inhibition (Bos taurus [1]): 40.4%

Compound: COc1ccc(/C=N/N(C)C(=O)c2ccc(OC)c(OC)c2)cc1OC
inhibition in vivo at 100 µmol/kg (Mus musculus [6]): 79%
IC50 [21]: 17600 nM
EC50 (PBMC [7]): 1180 nM
inhibition (Bos taurus [8]): 30.9%
inhibition in vivo at 100 µmol/kg (Mus musculus [9]): 92%
inhibition at 10 µM (PBMC [10]): 92%
inhibition in vivo at 100 µmol/kg (Mus musculus [12]): 74%
IC50 [5]: 300 nM
inhibition in vivo at 100 µmol/kg (Mus musculus [13]): 50%
inhibition [20]: 40.8%
inhibition in vivo at 100 µmol/kg (Mus musculus [14]): 65%
inhibition (Bos taurus [15]): 38.7%
inhibition (Bos taurus [1]): 95.8%
IC50 [16]: 18800 nM
inhibition in vivo at 100 µmol/kg (Mus musculus [18]): 53%

Compound: COc1ccc(C(=O)N/N=C/c2ccc3c(c2)OCO3)cc1OC
inhibition (Bos taurus [1]): 10.5%

Compound: COc1cccc(C(=O)N(C)/N=C/c2ccc(OC)c(OC)c2)c1
inhibition in vivo at 100 µmol/kg (Mus musculus [6]): 69%
EC50 (PBMC [7]): 1270 nM
inhibition (Bos taurus [8]): 29.1%
inhibition in vivo at 100 µmol/kg (Mus musculus [9]): 70%
inhibition at 10 µM (PBMC [10]): 81%
inhibition in vivo at 100 µmol/kg (Mus musculus [12]): 75%
IC50 [5]: 290 nM
inhibition in vivo at 100 µmol/kg (Mus musculus [13]): 77%
inhibition [20]: 40.4%
inhibition in vivo at 100 µmol/kg (Mus musculus [14]): 38%
inhibition (Bos taurus [15]): 18.5%
inhibition (Bos taurus [1]): 98.1%
IC50 [16]: 4500 nM
inhibition [17]: 39.5%
inhibition in vivo at 100 µmol/kg (Mus musculus [18]): 73%

Second part, led by results:

inhibition (Bos taurus [1]): 5.8%
Compound: COc1ccc(C(=O)N/N=C/c2ccccc2)cc1OC

inhibition (Bos taurus [1]): 6.6%
Compound: COc1ccc(/C=N/NC(=O)c2ccc(OC)c(OC)c2)cc1

IC50 [5]: 4100 nM
inhibition (Bos taurus [1]): 81.2%
Compound: COc1ccc(-c2nn(C(=O)c3ccccc3)c3ccccc23)cc1OC

inhibition (Bos taurus [1]): 16%
Compound: COc1ccc(/C=N/NC(=O)c2ccc3c(c2)OCO3)cc1OC

inhibition (Bos taurus [8]): 22.3%
IC50 [19]: 140 nM
inhibition [20]: 23.5%
inhibition (Bos taurus [15]): 6%
inhibition (Bos taurus [1]): 97.1%
IC50 [16]: 19600 nM
inhibition [17]: 31.2%
Compound: COc1ccc(/C=N/N(C)C(=O)c2ccccc2)cc1OC
inhibition in vivo at 100 µmol/kg (Mus musculus [6]): 51%
EC50 (PBMC [7]): 1750 nM
inhibition in vivo at 100 µmol/kg (Mus musculus [9]): 58%
inhibition at 10 µM (PBMC [10]): 91%
inhibition in vivo at 100 µmol/kg (Mus musculus [12]): 46%
inhibition in vivo at 100 µmol/kg (Mus musculus [13]): 68%
inhibition in vivo at 100 µmol/kg (Mus musculus [14]): 53%
inhibition in vivo at 100 µmol/kg (Mus musculus [18]): 73%

IC50 [5]: 7300 nM
inhibition (Bos taurus [1]): 76.5%
Compound: COc1ccc(C2=NN(C)C(=O)c3ccccc3C2)cc1OC
inhibition at 10 µM (PBMC [10]): 20%

inhibition (Bos taurus [1]): 10.7%
Compound: COc1ccc(/C=N/NC(=O)c2ccc(OC)c(OC)c2)cc1OC

inhibition (Bos taurus [1]): 13.6%
Compound: COc1ccc(/C=N/NC(=O)c2ccc(O)cc2)cc1OC
